Results reported in ChEMBL document CHEMBL4837210 (Eur J Med Chem, 2021).

Key:
Bacillus subtilis = test: Antibacterial activity against penicillin-susceptible Bacillus subtilis ATCC 9372 assessed as bacterial growth inhibition incubated for 24 hrs by CLSI protocol based broth microdilution method; format: functional
Bacillus pumilus = test: Antibacterial activity against penicillin-susceptible Bacillus pumilus CMCC 63202 assessed as bacterial growth inhibition by broth dilution method; format: functional; conditions: time 24 hrs
Method in brief: (§1)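 Broth microdilution in Mueller Hinton broth. A 0.5 McFarland suspension was diluted tenfold, giving an inoculum of 1.5 × 10⁷ cfu/mL. This was added to 2-fold serial compound dilutions from […]. Plates were incubated aerobically at 37 °C for 24 h. MIC was the lowest concentration with no visible turbidity.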

Staphylococcus aureus [1] = test: Antibacterial activity against erythromycin-susceptible Staphylococcus aureus ATCC 25923 assessed as bacterial growth inhibition incubated for 24 hrs by CLSI protocol based broth microdilution method; format: functional
Streptococcus pyogenes [2] = test: Antibacterial activity against erythromycin-susceptible Streptococcus pyogenes clinical isolate 1 assessed as bacterial growth inhibition incubated for 24 hrs by CLSI protocol based broth microdilution method; format: functional
Enterococcus faecalis [3] = test: Antibacterial activity against vancomycin-susceptible Enterococcus faecalis ATCC 29212 assessed as bacterial growth inhibition incubated for 24 hrs by CLSI protocol based broth microdilution method; format: functional
Pseudomonas aeruginosa = test: Antibacterial activity against penicillin-susceptible Pseudomonas aeruginosa ATCC27853 assessed as bacterial growth inhibition incubated for 24 hrs by CLSI protocol based broth microdilution method; format: functional
Escherichia coli = test: Antibacterial activity against penicillin-susceptible Escherichia coli ATCC 25922 assessed as inhibition of bacterial growth measured by broth microdilution method; format: functional; conditions: time 24 hrs; method in brief: as §1
Staphylococcus aureus [4] = test: Antibacterial activity against methicillin-resistant Staphylococcus aureus ATCC 43300 assessed as inhibition of bacterial growth by broth microdilution method; format: functional; conditions: time 24 hrs
Method in brief: (§2)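 Broth microdilution MIC. A 0.5 McFarland suspension was diluted 10-fold and added at 1.5 × 10⁷ cfu/mL to 2-fold dilutions (0.125–64) in Mueller Hinton broth. Incubated aerobically 24 h at 37 °C. MIC was the lowest concentration with no visible turbidity.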

Staphylococcus aureus [5] = test: Antibacterial activity against Staphylococcus aureus assessed as inhibition of bacterial growth measured by broth microdilution method; format: functional; conditions: time 24 hrs; method in brief: as §1
[6] = tested on: Staphylococcus epidermidis; test: Antibacterial activity against penicillin-resistant Staphylococcus epidermidis assessed as inhibition of bacterial growth measured by broth microdilution method; format: functional; conditions: time 24 hrs
Streptococcus pyogenes [7] = test: Antibacterial activity against erythromycin-resistant Streptococcus pyogenes 2 assessed as bacterial growth inhibition incubated for 24 hrs by CLSI protocol based broth microdilution method; format: functional
Enterococcus faecalis [8] = test: Antibacterial activity against vancomycin-resistant Enterococcus faecalis ATCC 51299 assessed as bacterial growth inhibition incubated for 24 hrs by CLSI protocol based broth microdilution method; format: functional
Enterococcus faecium [9] = test: Antibacterial activity against vancomycin-resistant Enterococcus faecium ATCC 51559 assessed as bacterial growth inhibition incubated for 24 hrs by CLSI protocol based broth microdilution method; conditions: ATCC 51559, 24 h
Enterococcus faecium [10] = test: Antibacterial activity against vancomycin-susceptible Enterococcus faecium ATCC19434 assessed as bacterial growth inhibition incubated for 24 hrs by CLSI protocol based broth microdilution method; conditions: ATCC19434, 24 h
Staphylococcus aureus [11] = test: Antibacterial activity against penicillin-resistant Staphylococcus aureus assessed as inhibition of bacterial growth measured by broth microdilution method; format: functional; conditions: time 24 hrs; method in brief: as §2

| Compound | MIC (Bacillus subtilis) | MIC (Bacillus pumilus) | MIC (Staphylococcus aureus [1]) | MIC (Streptococcus pyogenes [2]) | MIC (Enterococcus faecalis [3]) | MIC (Pseudomonas aeruginosa) | MIC (Escherichia coli) | MIC (Staphylococcus aureus [4]) | MIC (Staphylococcus aureus [5]) | MIC [6] | MIC (Streptococcus pyogenes [7]) | MIC (Enterococcus faecalis [8]) | MIC (Enterococcus faecium [9]) | MIC (Enterococcus faecium [10]) | MIC (Staphylococcus aureus [11]) |
| --- | --- | --- | --- | --- | --- | --- | --- | --- | --- | --- | --- | --- | --- | --- | --- |
| C[n+]1c2ccccc2cc2ccccc21.[I-] | > 64 µg/mL | > 64 µg/mL | > 64 µg/mL | > 64 µg/mL | > 64 µg/mL | > 64 µg/mL | > 64 µg/mL | > 64 µg/mL | > 64 µg/mL | > 64 µg/mL | > 64 µg/mL | > 64 µg/mL | > 64 µg/mL | > 64 µg/mL | – |
| CCc1ccc(C#Cc2c3ccccc3[n+](C)c3ccccc23)cc1.[I-] | 2 µg/mL | 2 µg/mL | 2 µg/mL | 4 µg/mL | 2 µg/mL | > 64 µg/mL | > 64 µg/mL | 2 µg/mL | 2 µg/mL | 8 µg/mL | 4 µg/mL | 8 µg/mL | 4 µg/mL | 4 µg/mL | 4 µg/mL |
| Cc1cccc(C#Cc2c3ccccc3[n+](C)c3ccccc23)c1.[I-] | 2 µg/mL | 2 µg/mL | 2 µg/mL | 4 µg/mL | 4 µg/mL | > 64 µg/mL | > 64 µg/mL | 2 µg/mL | 2 µg/mL | 4 µg/mL | 4 µg/mL | 8 µg/mL | 4 µg/mL | 8 µg/mL | 2 µg/mL |
| COc1ccc2cc3[n+](cc2c1OC)CCc1cc2c(cc1-3)OCO2.[Cl-] [BERBERINE CHLORIDE] | > 64 µg/mL | > 64 µg/mL | 64 µg/mL | > 64 µg/mL | > 64 µg/mL | > 64 µg/mL | > 64 µg/mL | > 64 µg/mL | > 64 µg/mL | > 64 µg/mL | 64 µg/mL | > 64 µg/mL | > 64 µg/mL | > 64 µg/mL | – |
| C[n+]1c2ccccc2c(/C=C/c2ccc(Cl)cc2Cl)c2ccccc21.[I-] | 0.5 µg/mL | 2 µg/mL | 0.5 µg/mL | 0.25 µg/mL | 2 µg/mL | > 64 µg/mL | 32 µg/mL | 1 µg/mL | 1 µg/mL | 2 µg/mL | 0.5 µg/mL | 8 µg/mL | 4 µg/mL | 4 µg/mL | 2 µg/mL |
| C[n+]1c2ccccc2c(C#Cc2ccc(-c3ccccc3)cc2)c2ccccc21.[I-] | 8 µg/mL | 8 µg/mL | 8 µg/mL | 16 µg/mL | – | > 64 µg/mL | > 64 µg/mL | 16 µg/mL | 16 µg/mL | 8 µg/mL | 16 µg/mL | > 64 µg/mL | > 64 µg/mL | – | 16 µg/mL |
| CCCCc1ccc(C#Cc2c3ccccc3[n+](C)c3ccccc23)cc1.[I-] | 4 µg/mL | 2 µg/mL | 4 µg/mL | 8 µg/mL | – | > 64 µg/mL | > 64 µg/mL | 4 µg/mL | 4 µg/mL | 8 µg/mL | 8 µg/mL | – | – | – | 8 µg/mL |
| C[n+]1c2ccccc2c(-c2ccc(-c3ccccc3)cc2)c2ccccc21.[I-] | 1 µg/mL | 1 µg/mL | 0.125 µg/mL | 0.5 µg/mL | 4 µg/mL | > 64 µg/mL | 64 µg/mL | 16 µg/mL | 0.25 µg/mL | 2 µg/mL | 1 µg/mL | 4 µg/mL | 2 µg/mL | 4 µg/mL | 8 µg/mL |
| C[n+]1c2ccccc2c(/C=C/c2ccc(Cl)cc2)c2ccccc21.[I-] | 2 µg/mL | 1 µg/mL | 1 µg/mL | 1 µg/mL | – | > 64 µg/mL | > 64 µg/mL | 2 µg/mL | 2 µg/mL | 2 µg/mL | 1 µg/mL | – | – | – | 4 µg/mL |
